The record followed here is ChEMBL document CHEMBL4402564, “Synthetic Lethality in Pancreatic Cancer: Discovery of a New RAD51-BRCA2 Small Molecule Disruptor That Inhibits Homologous Recombination and Synergizes with Olaparib” (J Med Chem, 2020).

Data set [1] relates to BXPC-3. The experiment in a line: Antiproliferative activity against human BxPC3 cells assessed as increase in cell death at 10 to 15 uM after 72 hrs in presence of olaparib by CellTox Green assay. In kind it is functional, cell-based. The method, boiled down:
(§1)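 BxPC-3 cells in RPMI 1640 with 10% FBS and 2 mM glutamine. Exposed 72 h to disruptor alone or with 10 μM olaparib, in medium containing 0.6% DMSO. Cell death measured in parallel with viability. Disruptor-only and combination cultures compared statistically.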

The target of data set [2] is T1, DNA repair protein RAD51 homolog 1 (Homo sapiens) (UniProt Q06609).
T1 sequence (whole entry): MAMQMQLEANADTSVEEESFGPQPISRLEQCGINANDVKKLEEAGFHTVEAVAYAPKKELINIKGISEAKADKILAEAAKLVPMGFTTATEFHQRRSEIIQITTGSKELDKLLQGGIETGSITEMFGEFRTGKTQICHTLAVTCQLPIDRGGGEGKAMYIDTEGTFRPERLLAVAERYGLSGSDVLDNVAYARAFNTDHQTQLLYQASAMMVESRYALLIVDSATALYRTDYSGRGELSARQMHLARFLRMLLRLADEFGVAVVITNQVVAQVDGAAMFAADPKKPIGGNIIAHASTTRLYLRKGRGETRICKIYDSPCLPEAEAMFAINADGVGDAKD
Description: Inhibition of RAD51 in human BxPC3 cells assessed as increase in gamma-H2AX labelling at 20 uM after 48 hrs in presence of 10 uM olaparib by immunofluorescence microscopic analysis. The format is cell-based. The method, boiled down:
(§2)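 Cells exposed 48 h to 20 μM disruptor alone or with 10 μM olaparib, in medium with 0.6% DMSO. Nuclear γ-H2AX foci visualized by immunofluorescence and percentage of labeled nuclei scored. BxPC-3 (functional BRCA2) and Capan-1 (BRCA2-defective) cultures in RPMI 1640 with 10% FBS.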

Data set [3] addresses T1, DNA repair protein RAD51 homolog 1 (Homo sapiens). The experiment in a line: Inhibition of RAD51 in human BxPC3 cells assessed as reduction in homologous recombination incubated for 5 hrs by RT-PCR analysis. In kind it is cell-based. The method in brief:
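Commercial two-plasmid recombination assay in BxPC-3 cells, with compound applied at different doses for 5 h simultaneously with plasmid transfection. Tested up to 40 μM, limited by solubility. Dose giving 50% HR inhibition estimated by polynomial regression.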

The test system of data set [4] is BXPC-3. Description: Induction of apoptosis in human BxPC3 cells assessed as increase in fluorescence at 20 uM after 72 hrs in presence of olaparib by DAPI/PI staining based fluorescence microscopic analysis. The format is functional, cell-based. The method in brief: (§3)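 BxPC-3 cells treated 72 h with disruptor alone or with olaparib, then stained with mixed DAPI (cell-permeable, nuclear condensation) and propidium iodide (membrane integrity loss). Nuclear morphology and dye uptake examined by fluorescence microscopy.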

The next data set has as its system CAPAN-1. The experiment in a line: Synergistic antiproliferative activity against BRCA2 defective human Capan1 cells at 20 uM after 72 hrs in presence of 10 uM olaparib by CellTiter-Glo luminescent cell viability assay. In kind it is functional, cell-based. The method in brief: (§4)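 HK-2 cells are non-neoplastic immortalized human kidney cells grown in DMEM:F12 with 40 ng/mL dexamethasone. Capan-1 cells are BRCA2-defective and grown in RPMI 1640 with 10% FBS and 2 mM glutamine. Both exposed to disruptor with olaparib in 0.6% DMSO medium for an antiproliferative read-out. Drug interaction assessed by two-way ANOVA and combination index (CI <0.8 synergism, 0.8–1.2 additive).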
In general terms: Cellular ATP, detected with luciferase, serves as a proxy for viable cell number.

The target in data set [5] is T1, DNA repair protein RAD51 homolog 1 (Homo sapiens). Description: Inhibition of RAD51 in human BxPC3 cells assessed as reduction in cisplatin-induced RAD51 foci formation at 20 uM preincubated for 1 hr in presence of cisplatin and followed by compound wash out and further incubated with fresh medium containing compounds for 4 hrs by DAPI-staining based immunofluorescence analysis. The format is cell-based. The method, boiled down:
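DNA damage induced in BxPC-3 by 1 h exposure to 50 μM cisplatin, with or without 20 μM disruptor. RAD51 nuclear foci immunostained and percentage of RAD51-labeled nuclei counted.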

The target is the same in data set [6]. The experiment in a line: Inhibition of RAD51 in BRCA2 defective human Capan1 cells assessed as increase in gamma-H2AX labelling at 20 uM after 48 hrs in presence of olaparib by immunofluorescence microscopic analysis. The method, boiled down:
as §2

Data set [7] relates to BXPC-3. The experiment in a line: Induction of DNA damage in human BxPC3 cells assessed as micronuclei formation at 20 uM after 72 hrs by DAPI-staining based fluorescence microscopic analysis. The format is functional, cell-based. The method, boiled down: (§5)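 BxPC-3 cultures treated 72 h with 20 μM disruptor, alone or with 10 μM olaparib, in 0.6% DMSO medium. Micronuclei outside the main nucleus visualized by DNA staining under the microscope. Percentage of micronucleated cells scored.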

Data set [8] relates to BXPC-3. The experiment in a line: Antiproliferative activity against human BxPC3 cells at 15 uM after 72 hrs in presence of olaparib by CellTiter-Glo luminescent cell viability assay. In kind it is functional, cell-based. The method in brief: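 BxPC-3 cells grown in RPMI 1640 with 10% FBS, penicillin/streptomycin and 2 mM glutamine. Disruptor given alone or with 10 μM olaparib in medium containing 0.6% DMSO, with the same DMSO in controls. Viability read at 72 h, measured alongside cell death.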

Data set [9] has as its system BXPC-3. The experiment in a line: Synergistic antiproliferative activity against human BxPC3 cells at 20 uM after 72 hrs in presence of 10 uM olaparib by CellTiter-Glo luminescent cell viability assay. In kind it is functional, cell-based. The method in brief: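 BxPC-3 viability data from 72 h exposure to disruptor with 10 μM olaparib (0.6% DMSO medium) used to compute a combination index. CI <0.8 taken as synergism and 0.8–1.2 as additive. CI at each dose tested for difference from 0.8.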

Another data set concerns HK-2. The experiment in a line: Cytotoxicity against human HK2 cells at 20 uM after 72 hrs in presence of 10 uM olaparib by CellTiter-Glo luminescent cell viability assay. In kind it is cell-based. To be noted: hk-2, 72 h. The method in brief: as §4
The test system of data set [10] is BXPC-3. The experiment in a line: Induction of apoptosis in human BxPC3 cells assessed as increase in fluorescence at 20 uM after 72 hrs by DAPI/PI staining based fluorescence microscopic analysis. The format is functional, cell-based. The method, boiled down:
as §3

In data set [11] the test system is BXPC-3. Description: Antiproliferative activity against human BxPC3 cells assessed as increase in cell death at 20 uM after 72 hrs in presence of olaparib by CellTox Green assay. In kind it is functional, cell-based. The method, boiled down: as §1
Data set [12] concerns BXPC-3. The experiment in a line: Induction of DNA damage in human BxPC3 cells assessed as micronuclei formation at 20 uM after 72 hrs in presence of olaparib by DAPI-staining based fluorescence microscopic analysis. The format is functional, cell-based. The method, boiled down:
as §5

Active and inactive are the calls of the source. No cut-off for these calls is given here.

On to `CCC(=O)N1N=C(c2c(-c3ccccc3)c3cc(Cl)ccc3[nH]c2=O)CC1c1ccc(OC)cc1` (racemic), for which the result in the data set with BXPC-3 [1] was inactive. Also, the inhibition result in [2] and in data set [5] was “Active” each time. For the same molecule, the inhibition result in data set [3] was “Dose-dependent effect”. The outcome in the data set with BXPC-3 [4], with CAPAN-1, in the data set on BXPC-3 [7], in the data set on BXPC-3 [8], in the data set with BXPC-3 [9] and in the data set on BXPC-3 [10] was Active. Further, the outcome with BXPC-3 [11] and in the data set with BXPC-3 [12] was Active. The inhibition entry in data set [6] is “inactive”. Moreover, the Activity result in the data set on HK-2 is on record as “Non-Toxic”.
